Measurements taken from ChEMBL document CHEMBL1145409, “New sst4/5-selective somatostatin peptidomimetics based on a constrained tryptophan scaffold” (J Med Chem, 2007).

Experiments:
[1] = target: Somatostatin receptor type 1 (Homo sapiens, UniProt P30872); assay: Displacement of [125I][Leu8-D-Trp22, Tyr25]-SRIF28 from human SST1 receptor
In short: (§1)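 Membrane pellets from CHO-K1 or CCL39 cells stably expressing the human receptor subtype, cut as 20 µm sections on slides for receptor autoradiography. Full displacement of [125I]-[Leu8,D-Trp22,Tyr25]-SRIF-28 by unlabeled compound at 0.1–1000 nmol/L, SRIF-28 run in parallel. Quantified by image analysis against calibrated isotope tissue standards to give IC50; mean ± SEM of 2–4 independent repetitions.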

[2] = target: Somatostatin receptor type 2 (Homo sapiens, UniProt P30874); assay: Displacement of [125I][Leu8-D-Trp22, Tyr25]-SRIF28 from human SST2 receptor; in short: as §1
Chain of Somatostatin receptor type 2 (P30874 whole entry): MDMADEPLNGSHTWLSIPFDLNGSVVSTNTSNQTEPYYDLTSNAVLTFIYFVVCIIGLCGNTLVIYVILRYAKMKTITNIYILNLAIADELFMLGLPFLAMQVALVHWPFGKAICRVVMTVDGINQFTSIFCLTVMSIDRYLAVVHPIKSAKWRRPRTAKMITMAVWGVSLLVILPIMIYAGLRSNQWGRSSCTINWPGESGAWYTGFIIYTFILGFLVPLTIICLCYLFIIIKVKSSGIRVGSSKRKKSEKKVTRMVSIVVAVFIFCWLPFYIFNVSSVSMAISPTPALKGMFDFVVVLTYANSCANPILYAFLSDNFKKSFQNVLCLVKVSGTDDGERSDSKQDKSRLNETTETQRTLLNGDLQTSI

[3] = target: Somatostatin receptor type 3 (Homo sapiens, UniProt P32745); assay: Displacement of [125I][Leu8-D-Trp22, Tyr25]-SRIF28 from human SST3 receptor; in short: as §1
Chain of Somatostatin receptor type 3 (P32745 whole entry): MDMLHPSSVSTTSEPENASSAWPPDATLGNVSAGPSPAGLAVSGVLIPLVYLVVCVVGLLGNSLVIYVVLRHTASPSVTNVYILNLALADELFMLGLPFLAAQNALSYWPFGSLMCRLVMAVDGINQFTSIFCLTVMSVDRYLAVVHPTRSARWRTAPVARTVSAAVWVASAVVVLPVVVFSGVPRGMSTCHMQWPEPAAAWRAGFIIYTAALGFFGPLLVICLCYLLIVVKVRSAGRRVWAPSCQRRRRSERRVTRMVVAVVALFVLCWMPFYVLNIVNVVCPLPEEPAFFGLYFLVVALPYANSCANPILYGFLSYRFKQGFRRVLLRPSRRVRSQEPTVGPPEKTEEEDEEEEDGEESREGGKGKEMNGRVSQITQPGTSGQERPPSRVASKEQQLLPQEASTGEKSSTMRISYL

[4] = target: Somatostatin receptor type 4 (Homo sapiens, UniProt P31391); assay: Displacement of [125I][Leu8-D-Trp22, Tyr25]-SRIF28 from human SST4 receptor; in short: as §1
Chain of Somatostatin receptor type 4 (P31391 whole entry): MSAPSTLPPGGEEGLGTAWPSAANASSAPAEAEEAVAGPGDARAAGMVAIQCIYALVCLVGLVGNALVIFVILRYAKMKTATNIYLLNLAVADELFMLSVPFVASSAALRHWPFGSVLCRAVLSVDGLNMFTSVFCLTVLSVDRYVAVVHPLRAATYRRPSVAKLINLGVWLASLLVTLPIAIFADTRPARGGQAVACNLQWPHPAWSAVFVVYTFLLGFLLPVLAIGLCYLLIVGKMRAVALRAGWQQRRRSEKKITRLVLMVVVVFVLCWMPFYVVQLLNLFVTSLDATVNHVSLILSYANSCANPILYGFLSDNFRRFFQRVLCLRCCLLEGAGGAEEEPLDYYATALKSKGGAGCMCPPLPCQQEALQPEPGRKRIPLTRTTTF

[5] = target: T1, Somatostatin receptor type 5 (Homo sapiens, UniProt P35346); assay: Displacement of [125I][Leu8-D-Trp22, Tyr25]-SRIF28 from human SST5 receptor; in short: as §1
T1 sequence (P35346 whole entry): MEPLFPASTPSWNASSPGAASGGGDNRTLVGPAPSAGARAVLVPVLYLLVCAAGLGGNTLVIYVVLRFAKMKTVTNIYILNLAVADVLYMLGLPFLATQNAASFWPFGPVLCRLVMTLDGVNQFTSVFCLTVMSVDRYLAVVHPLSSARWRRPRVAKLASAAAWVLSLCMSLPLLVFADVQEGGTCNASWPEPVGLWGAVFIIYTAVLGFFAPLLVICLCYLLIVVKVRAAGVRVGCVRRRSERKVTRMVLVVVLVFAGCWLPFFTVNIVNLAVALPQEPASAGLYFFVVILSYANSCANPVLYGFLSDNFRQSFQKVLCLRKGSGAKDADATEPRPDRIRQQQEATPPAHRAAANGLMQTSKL

[6] = target: T1, Somatostatin receptor type 5; assay: Agonist activity at human SST5 receptor expressed in CHOK1 cells assessed as effect on forskolin-induced cAMP production; type: functional, cell-based, CHO-K1
In short: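 Stably transfected sst5 CHO-K1 cells preincubated 30 min at 37 °C in medium with 0.5 mM IBMX, then 30 min at 37 °C with 0.5 mM IBMX, with or without 10 µM forskolin and graded compound concentrations. Cells lysed; cAMP measured by scintillation proximity assay, expressed as % stimulation over nonstimulated level. EC50 from nonlinear regression of dose-response curves; three experiments, triplicate wells.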

Chain of Somatostatin receptor type 1 (P30872 whole entry): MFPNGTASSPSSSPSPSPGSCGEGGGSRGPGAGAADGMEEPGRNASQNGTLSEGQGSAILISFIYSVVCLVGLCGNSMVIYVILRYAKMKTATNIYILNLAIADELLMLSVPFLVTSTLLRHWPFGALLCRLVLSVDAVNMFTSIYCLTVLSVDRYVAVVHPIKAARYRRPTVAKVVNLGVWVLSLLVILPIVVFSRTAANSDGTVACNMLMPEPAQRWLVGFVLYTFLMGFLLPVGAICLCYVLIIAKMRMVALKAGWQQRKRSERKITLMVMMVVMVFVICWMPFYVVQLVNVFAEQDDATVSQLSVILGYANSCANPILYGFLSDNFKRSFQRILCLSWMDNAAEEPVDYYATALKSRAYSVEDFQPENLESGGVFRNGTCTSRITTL

Row | IC50 [1] [µM] | IC50 [2] [µM] | IC50 [3] [µM] | IC50 [4] [µM] | IC50 [5] [µM] | EC50 [6] [µM] | Structure (SMILES)
1 | > 1 | 0.357 | > 1 | 0.129 | 0.318 |  | NCCCCCN1Cc2[nH]c3ccccc3c2C[C@@H](NC(=O)CC(c2ccccc2)c2ccccc2)C1=O
2 | 0.233 | 0.083 | 0.251 | 0.0033 | 0.0012 | 0.013 | NCCCC[C@@H](C(=O)NCc1ccccc1)N1Cc2[nH]c3ccccc3c2C[C@@H](NC(=O)Cc2ccccc2)C1=O
3 | 0.089 | 0.103 | 0.694 | 0.073 | 0.008 |  | NCCCC[C@@H](C(=O)NCc1ccccc1)N1Cc2[nH]c3ccccc3c2C[C@@H](NC(=O)CC(c2ccccc2)c2ccccc2)C1=O
4 | > 1 | > 1 | > 1 | 0.075 | 0.245 |  | NCCCCCN1Cc2[nH]c3ccccc3c2C[C@@H](NC(=O)Cc2ccccc2)C1=O
